Laboratory results reported in ChEMBL document CHEMBL4627359, “Design, synthesis and biological evaluation of spiropyrazolopyridone derivatives as potent dengue virus inhibitors” (Bioorg Med Chem Lett, 2020).
pEC50: −log10 of the molar value.

How the values were obtained:
dengue virus type 2 = experiment: Antiviral activity against DENV2 infected in human Huh7 cells; type: functional, organism-based; details: Huh-7
Outline: (§1)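 Huh7 cells stably carrying a DENV replicon (serotype 1, 2, 3 or 4) with Renilla luciferase and neomycin-resistance genes. Seeded at 10k/well, incubated overnight at 37 °C in 5% CO₂, then given 2-fold serial compound dilutions in duplicate. After 48 h, luciferase was read with EnduRen live-cell substrate. EC50 came from four-parameter logistic fits of dose-response curves.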

dengue virus type 4 = experiment: Antiviral activity against DENV4 infected in human Huh7 cells; type: functional, organism-based; details: Huh-7; outline: as §1
Huh-7 = experiment: Cytotoxicity against human HuH7 cells infected with DENV2 assessed as reduction in cell viability; type: cell-based
Outline: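 Cytotoxicity was read in Huh7 cells stably carrying the DENV-2 Renilla luciferase replicon. Cells were seeded at 10k/well, incubated overnight at 37 °C in 5% CO₂, then given 2-fold serial compound dilutions in duplicate for 48 h. After the live-cell luciferase read, CellTiter-Glo was added to the same wells to measure viability.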

dengue virus type 1 = experiment: Antiviral activity against DENV1 infected in human Huh7 cells; type: functional, organism-based; details: Huh-7; outline: as §1
dengue virus type 3 = experiment: Antiviral activity against DENV3 infected in human Huh7 cells; type: functional, organism-based; details: Huh-7; outline: as §1

Row | SMILES | pEC50 (dengue virus type 2) | pEC50 (dengue virus type 4) | CC50 (Huh-7) [nM] | pEC50 (dengue virus type 1) | pEC50 (dengue virus type 3)
1 | O=C1CC2(C(=O)Nc3ccc(Cl)cc32)c2cnn(Cc3ccc(Cl)cc3)c2N1 (stereo not drawn) | 6.96 | < 5.00 | > 10000 | 5.62 | 8.22
2 | NC(=O)C1C(=O)Nc2c(cnn2Cc2ccc(Cl)cc2)C12C(=O)Nc1ccc(Cl)cc12 (stereo not drawn) | 5.49 |  | 50000 |  | 
3 | Cc1nn(Cc2ccc(Cl)cc2)c2c1C1(CC(=O)N2)C(=O)Nc2ccc(Cl)cc21 (stereo not drawn) | 5.74 | < 5.30 | > 10000 | 5.60 | 7.60
4 | O=C1CC2(C(=O)Nc3ccc(Cl)cc32)c2cn(Cc3ccc(Cl)cc3)nc2N1 (stereo not drawn) | 5.36 |  | > 10000 |  | 
5 | O=C1CC2(C(=O)Nc3ccc(Cl)cc32)c2c(C3CC3)nn(Cc3ccc(Cl)cc3)c2N1 (stereo not drawn) | 5.72 |  | > 10000 |  | 
6 | O=C1CC2(C(=O)Nc3ccc(Cl)cc32)c2cnn(Cc3ccc(F)cc3)c2N1 (stereo not drawn) | 5.38 |  |  |  | 
7 | O=C1CC2(C(=O)Nc3ccc(Cl)cc32)c2cnn(Cc3ccc(Cl)c(F)c3)c2N1 (stereo not drawn) | 7.30 | < 5.30 | > 10000 | 5.74 | 7.72
8 | O=C1CC2(C(=O)Nc3ccc(Cl)cc32)c2cnn(Cc3ccc(Cl)c(Cl)c3)c2N1 (stereo not drawn) | 7.21 | < 5.30 | > 10000 | 5.74 | < 5.30
9 | COC(=O)c1ccc(Cn2ncc3c2NC(=O)CC32C(=O)Nc3ccc(Cl)cc32)cc1 (stereo not drawn) | < 5.30 |  |  |  | 
10 | N#Cc1ccc(Cn2ncc3c2NC(=O)CC32C(=O)Nc3ccc(Cl)cc32)cc1 (stereo not drawn) | < 5.30 |  |  |  | 
11 | N#CC1C(=O)Nc2c(cnn2Cc2ccc(Cl)cc2)C12C(=O)Nc1ccc(Cl)cc12 (stereo not drawn) | 5.07 |  | 50000 |  | 
12 | CC(=O)C1C(=O)Nc2c(cnn2Cc2ccc(Cl)cc2)C12C(=O)Nc1ccc(Cl)cc12 (stereo not drawn) | < 5.00 |  | > 20000 |  | 
13 | O=C1CC2(C(=O)Nc3ccc(Cl)cc32)c2cn(Cc3ccc(Cl)c(Cl)c3)nc2N1 (stereo not drawn) | 5.96 |  | > 10000 |  | 
14 | N#Cc1cn(Cc2ccc(Cl)cc2)c2c1C1(CC(=O)N2)C(=O)Nc2ccc(Cl)cc21 (stereo not drawn) | < 5.30 |  |  |  | 
15 | O=C1CC2(C(=O)Nc3ccc(Cl)cc32)c2cnn(Cc3ccc(Cl)cc3F)c2N1 (stereo not drawn) | 6.85 | < 5.30 | > 10000 | 5.64 | 6.41
16 | O=C1CC2(C(=O)Nc3ccc(Cl)cc32)c2cnn(Cc3ccc(C(F)(F)F)cc3C(F)(F)F)c2N1 (stereo not drawn) | 7.42 | < 5.30 | > 10000 | 5.80 | 7.77
17 | O=C1CC2(C(=O)Nc3ccc(Cl)cc32)c2cnn(Cc3ccc(C(=O)O)cc3)c2N1 (stereo not drawn) | < 5.30 |  |  |  | 
18 | CS(=O)(=O)c1ccc(Cn2ncc3c2NC(=O)CC32C(=O)Nc3ccc(Cl)cc32)cc1 (stereo not drawn) | < 5.30 |  |  |  | 
